Experimental data: publication PMC11913021 (Journal of Medicinal Chemistry, 2024)
Several values for one entry are separate records, joined by “and”; a condition that tells them apart may be missing. Identical values can stand only once.

Tests used:
[1] = target: T1, PLD1 (Homo sapiens, UniProt Q13393); experiment: Drug affinity responsive target stability; type: binding; conditions: DARTS with immunoblotting
T1 sequence (Q13393 1-1074): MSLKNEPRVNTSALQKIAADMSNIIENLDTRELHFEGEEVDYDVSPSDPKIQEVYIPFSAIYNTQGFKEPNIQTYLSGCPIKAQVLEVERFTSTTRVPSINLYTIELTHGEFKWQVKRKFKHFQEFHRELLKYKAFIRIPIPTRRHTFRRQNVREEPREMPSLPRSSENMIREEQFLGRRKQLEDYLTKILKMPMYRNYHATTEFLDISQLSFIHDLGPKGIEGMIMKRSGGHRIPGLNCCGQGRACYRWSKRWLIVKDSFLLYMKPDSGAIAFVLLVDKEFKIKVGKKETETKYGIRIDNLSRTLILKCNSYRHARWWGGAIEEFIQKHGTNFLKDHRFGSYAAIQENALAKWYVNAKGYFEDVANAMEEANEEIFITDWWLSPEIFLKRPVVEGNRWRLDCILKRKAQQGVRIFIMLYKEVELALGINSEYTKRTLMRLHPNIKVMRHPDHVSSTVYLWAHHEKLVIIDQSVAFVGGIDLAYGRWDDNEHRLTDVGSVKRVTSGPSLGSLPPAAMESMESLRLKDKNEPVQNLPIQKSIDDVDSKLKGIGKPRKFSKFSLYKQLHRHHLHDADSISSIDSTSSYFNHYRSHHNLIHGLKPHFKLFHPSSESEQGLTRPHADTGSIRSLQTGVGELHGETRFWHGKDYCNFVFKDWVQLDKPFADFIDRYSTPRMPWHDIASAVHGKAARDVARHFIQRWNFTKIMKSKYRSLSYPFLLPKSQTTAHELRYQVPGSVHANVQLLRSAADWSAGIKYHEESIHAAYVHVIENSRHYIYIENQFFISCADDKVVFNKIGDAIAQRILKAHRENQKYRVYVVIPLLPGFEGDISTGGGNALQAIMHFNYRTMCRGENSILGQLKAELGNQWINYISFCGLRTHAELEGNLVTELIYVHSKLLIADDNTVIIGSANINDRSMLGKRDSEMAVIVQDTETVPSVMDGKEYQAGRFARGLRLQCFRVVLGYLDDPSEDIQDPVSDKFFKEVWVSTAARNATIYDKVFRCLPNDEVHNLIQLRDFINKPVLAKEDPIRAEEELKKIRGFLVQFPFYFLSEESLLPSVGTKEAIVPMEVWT
In short: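 A549 cells lysed in buffer with protease and phosphatase inhibitors. Cleared supernatant incubated with test compound for 1 h at RT, then digested with Pronase for 10 min at RT. Digestion stopped with SDS loading buffer and boiling at 100 °C for 5 min. PLD1 was detected by immunoblot, with β-tubulin as control.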

[2] = target: T1, PLD1; experiment: PLD activity in PLD1-overexpressing A549 cells; type: cell-based
[3] = tested on: A549 cells; experiment: WST-1 cell viability assay, A549; type: cell-based; conditions: read-out: IC50 of viability; A549, WST-1, 48 h
In short: (§1)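 Cells grown in DMEM or RPMI 1640 with 10% FBS and 1% penicillin/streptomycin at 37 °C, 5% CO2. Seeded at 5 × 10^3 cells/well and held 24 h at 37 °C, then exposed to test compound for 48 h. WST-1 absorbance was read at 450 nm, in triplicate. IC50 was taken as the concentration giving 50% growth inhibition versus control.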

[4] = tested on: Calu6 lung cancer cells; experiment: WST-1 cell viability assay, Calu6; type: cell-based; conditions: read-out: IC50 of viability; Calu6, WST-1, 48 h
In short: as §1

[5] = tested on: A549 cells; experiment: IncuCyte cell growth and death assay; type: cell-based; conditions: time-dependent
[6] = tested on: A549 cells; experiment: Colony-forming assay; type: cell-based
In short: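 Cells seeded at 500–1,000 per well; test compound added 48 h after seeding, with 48 h exposure. Medium was changed every 3 days and cultures kept 10 days. Colonies were fixed in 4% PFA for 20 min, stained with crystal violet for 30 min, and counted by image analysis.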

[7] = tested on: A549 cells; experiment: Ki67 staining proliferation assay; type: cell-based
[8] = tested on: A549 cells; experiment: Transwell migration and invasion assay; type: cell-based
In short: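 Cells at 5 × 10^4 cells/ml in serum-free medium placed in 8 μm pore transwell chambers; for invasion the chambers were Matrigel-precoated. After 24 h, non-migrated cells were swabbed off. Cells on the underside were fixed in 4% PFA for 20 min, stained with crystal violet for 10 min, and counted by light microscopy.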

[9] = tested on: KRAS; experiment: RAS activation assay in KRAS-transfected cells; type: cell-based
In short: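 Cells treated with test compound for 24 h and lysed with protease inhibitor, then spun at 13,000 rpm for 10 min at 4 °C. Lysate (800 μg) was incubated overnight at 4 °C with GST-Raf1-RBD beads and washed three times. Bound RAS-GTP was eluted in SDS buffer, heated at 100 °C for 5 min, and immunoblotted for RAS.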

[10] = tested on: CD24, CD47, PD-L1, CRT; experiment: Flow cytometry of “don’t eat-me” and “eat-me” signals in A549 cells; type: cell-based
[11] = tested on: A549 cells; experiment: In vitro phagocytosis assay; type: cell-based, human; conditions: A549 cocultured with PMA-activated THP-1
In short: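 A549 cells treated with test compound for 48 h in RPMI with 10% FBS, then labelled with 1 μM CFSE. THP-1 cells were differentiated with PMA for 36 h, and 5 × 10^5 were co-incubated with equal CFSE-labelled cells in serum-free RPMI for 2 h. After Fc block and PerCP-Cy5.5 anti-CD11b staining (20 min, 4 °C), CFSE+CD11b+ cells were counted by flow cytometry in at least three independent experiments.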

Q: “N-(3,5-Bis(trifluoromethyl)phenyl)-3-(1H-indol-3-yl)propanamide [3r]” was tested. Which “stability of PLD1 against Pronase” value [1] did it give?
A: Its value is “increased stability”.

Q: And the PLD1 activity [2]?
A: The PLD1 activity was “selectively suppressed”.

Q: And the IC50 [3]?
A: Its IC50 is 18 µM and 18.4 µM.

Q: And the IC50 [4]?
A: The IC50 was 19 µM.

Q: What about the “death of A549 cells” value [5] of the same substance?
A: The value was “increased”.

Q: What about the “proliferation of A549 cells” value [5] of the same substance?
A: The value was “significantly suppressed”.

Q: What about the colony formation [6] of the same substance?
A: Its colony formation is “significantly inhibited”.

Q: And the Ki67-positive proliferation [7]?
A: The Ki67-positive proliferation was “significantly inhibited”.

Q: And the invasion [8]?
A: Its invasion is “significantly inhibited”.

Q: What about the migration [8] of the same substance?
A: Its migration is “significantly inhibited”.

Q: What about the KRAS activation [9] of the same substance?
A: Its KRAS activation is “inhibited”.

Q: What about the “expression of “don’t eat-me” signals” value [10] of the same substance?
A: The value was “reduced”.

Q: And the “expression of “eat-me” signals” value [10]?
A: Its value is “enhanced”.

Q: What about the “CD11b^+CFSE^+ macrophages (phagocytosis)” value [11] of the same substance?
A: Its value is “significantly increased”.
